Data from PMC7442708 (SLAS discovery : advancing life sciences R & D, 2020).

Columns and labels:
HES1 and HEY1 = conditions: cited from earlier work
KOPT-K1 cells = conditions: compared to JURKAT; cited from earlier work
[1] = test system: patient-derived xenograft models; conditions: cited from earlier work
JURKAT cells = test: cell proliferation, cellular ATP; format: cell-based; conditions: 36 hours; compared to CCRF-CEM, DND-41 and CUTLL1
Procedure, shortened: (§1)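 T-ALL cell lines exposed to test compound for 36 h; MOLT-4 grown in RPMI 1640 with 15% FBS. Cellular ATP measured by CellTiter-Glo luminescence as an index of metabolically active cells. Proliferation expressed relative to DMSO control; mean ± SEM, N = 3.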

DND-41 cells = test: cell proliferation, cellular ATP; format: cell-based; conditions: 36 hours
Procedure, shortened: (§2)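 Cells kept in RPMI 1640 with 15% FBS (CCRF-CEM, DND-41) and exposed to test compound for 36 h. Cellular ATP was measured by CellTiter-Glo luminescence as an index of metabolically active cells. Proliferation is expressed relative to DMSO control; mean ± SEM, N = 3.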

CCRF-CEM cells = test: cell proliferation, cellular ATP; format: cell-based; conditions: 36 hours
Procedure, shortened: as §2

[2] = molecular target: RBPJ occupancy (RBPJ-DNA interactions in cells) (Mus musculus, UniProt P31266); test: anti-RBPJ ChIP-qPCR in F9 cells; format: cell-based, murine; conditions: 2.5 μM, 24 hours
Chain of RBPJ occupancy (RBPJ-DNA interactions in cells) (Mus musculus, UniProt P31266) (P31266 whole entry): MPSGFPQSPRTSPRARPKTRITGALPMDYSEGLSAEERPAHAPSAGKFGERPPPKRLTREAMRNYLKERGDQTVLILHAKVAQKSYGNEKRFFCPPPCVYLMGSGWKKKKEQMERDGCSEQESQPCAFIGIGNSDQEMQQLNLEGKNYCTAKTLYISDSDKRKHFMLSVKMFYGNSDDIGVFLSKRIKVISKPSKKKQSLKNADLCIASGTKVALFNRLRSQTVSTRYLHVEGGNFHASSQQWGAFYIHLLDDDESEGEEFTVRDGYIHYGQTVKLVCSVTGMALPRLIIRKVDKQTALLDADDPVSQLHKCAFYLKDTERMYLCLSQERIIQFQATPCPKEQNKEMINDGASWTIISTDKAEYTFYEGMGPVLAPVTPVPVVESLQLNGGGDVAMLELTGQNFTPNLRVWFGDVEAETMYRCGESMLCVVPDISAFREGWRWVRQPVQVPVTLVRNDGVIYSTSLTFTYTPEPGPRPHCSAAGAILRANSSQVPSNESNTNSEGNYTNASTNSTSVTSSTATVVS
Procedure, shortened: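 Murine F9 cells, grown in DMEM with 10% FBS, exposed to 2.5 µM test compound for 24 h. About 4 million cells fixed; chromatin sonicated on ice for 12 cycles (30 s on/90 s off, 40% amplitude). ChIP with polyclonal anti-RBPJ (1:100) and protein A-agarose in 500 μL. Enriched DNA quantified by SYBR green real-time PCR; Actin B serves as negative region. Mean ± SEM, N = 3.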

[3] = test system: Notch-dependent transcription; test: dual luciferase reporter assay; format: cell-based; conditions: TK-Renilla luciferase control reporter (Table S1)
MOLT4 cells = test: cell proliferation, cellular ATP; format: cell-based; conditions: 36 hours
Procedure, shortened: as §1

CUTLL1 cells = test: cell proliferation, cellular ATP; format: cell-based; conditions: 36 hours
[4] = molecular target: RBPJ occupancy (RBPJ-DNA interactions in cells) (Homo sapiens, UniProt Q06330); test: anti-RBPJ ChIP-qPCR in NICD-transfected HEK293T cells; format: cell-based; conditions: 2.5 μM, 24 hours
Chain of RBPJ occupancy (RBPJ-DNA interactions in cells) (Homo sapiens, UniProt Q06330) (Q06330 whole entry): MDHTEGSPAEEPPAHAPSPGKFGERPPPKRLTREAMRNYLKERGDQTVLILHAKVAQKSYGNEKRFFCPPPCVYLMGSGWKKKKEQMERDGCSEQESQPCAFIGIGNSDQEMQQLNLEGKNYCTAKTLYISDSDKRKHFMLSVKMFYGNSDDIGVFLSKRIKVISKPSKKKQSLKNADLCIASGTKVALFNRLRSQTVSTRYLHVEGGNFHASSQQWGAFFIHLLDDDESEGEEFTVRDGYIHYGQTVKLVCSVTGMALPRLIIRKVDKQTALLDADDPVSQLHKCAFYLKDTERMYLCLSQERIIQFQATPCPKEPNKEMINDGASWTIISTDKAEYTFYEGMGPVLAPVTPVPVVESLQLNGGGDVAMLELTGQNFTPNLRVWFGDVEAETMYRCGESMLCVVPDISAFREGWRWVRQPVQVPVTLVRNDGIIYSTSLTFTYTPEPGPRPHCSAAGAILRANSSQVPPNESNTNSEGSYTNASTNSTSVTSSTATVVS
Procedure, shortened: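 HEK293T cells (DMEM, 10% FBS) co-transfected with Flag-NICD and 4xRBPJ-firefly luciferase. About 4 million cells were fixed and sonicated on ice (12 cycles, 30 s on/90 s off, 40% amplitude). ChIP used polyclonal anti-RBPJ (FC31, 1:100) with protein A-agarose. SYBR green qPCR; mean ± SEM, N = 3.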

[5] = test system: Notch target genes HEY1 and HES1; test: RT-qPCR of endogenous gene expression in NICD-transfected HEK293T cells; format: cell-based; conditions: 2.5 μM, 24 hours; normalized to beta actin
Procedure, shortened: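 Total RNA extracted with TRIzol; cDNA reverse-transcribed from 1 μg RNA. Transcripts quantified by SYBR-based real-time PCR, normalized to beta-actin, and analyzed by the ΔΔCt method.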

TALL-1 cells = test: cell proliferation, cellular ATP; format: cell-based; conditions: 96 hours; compared to JURKAT
Procedure, shortened: (§3)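 HPB-ALL and TALL-1 cells (DSMZ), grown in RPMI 1640 with 15% FBS. Exposed to varying amounts of test compound for 96 h, a longer exposure chosen because these lines divide more slowly. Metabolically active cells measured as cellular ATP by CellTiter-Glo luminescence. Proliferation expressed relative to DMSO control; mean ± SEM, N = 3.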

HPB-ALL cells = test: cell proliferation, cellular ATP; format: cell-based; conditions: 96 hours; compared to JURKAT
Procedure, shortened: as §3

[6] = site occupied in part through CTCF

For `Cn1nccc1-c1ccc(C(N)=O)c(Oc2ccccc2F)c1` [RIN1], the “expression of the classic Notch targets HES1 and HEY1” value (HES1 and HEY1) is given as “increases the expression” and the “sensitivity of Notch-addicted KOPT-K1 cells” value (KOPT-K1 cells) is given as “as sensitive to RIN1 than Notch-independent JURKAT cells”.

In the case of `C[C@H](NC(=O)Cc1cc(F)cc(F)c1)C(=O)N[C@H](C(=O)OC(C)(C)C)c1ccccc1` [DAPT], the “expression of the classic Notch targets HES1 and HEY1” value (HES1 and HEY1) is listed as “decreases the expression”.

In the case of `CCOC(=O)COc1ccc(/C=C2\SC(=S)NC2=O)cc1OC` [IMR-1], the tumor growth [1] is listed as “impairs tumor growth”.

In the case of `CC(=O)OC[C@H]1O[C@@H]([S-])[C@H](OC(C)=O)[C@@H](OC(C)=O)[C@@H]1OC(C)=O.CCP(CC)CC.[Au+]` [auranofin, Auranofin], the “sensitivity of proliferation (cellular ATP)” value (shortened to “sensitivity of proliferation”) (JURKAT cells) is reported as “most resistant”, the “sensitivity of proliferation” value (DND-41 cells) is reported as “significantly more sensitive to auranofin than JURKAT” and the “sensitivity of proliferation” value (CCRF-CEM cells) is reported as “significantly more sensitive to auranofin than MOLT-4”. The “RBPJ occupancy at the HES1 promoter” value ([2]; direct RBPJ binding site) was “decreased RBPJ occupancy”, the “RBPJ occupancy at the ZFP334 promoter” value ([2]; direct RBPJ binding site) was “decreased RBPJ occupancy” and the “RBPJ occupancy at NANOG” value [2, 6] was “not effectively disrupted”. For the same molecule, the “RBPJ occupancy at NAPRT1” value [2, 6] was “not effectively disrupted”, the “transcription from the TK promoter” value [3] was “decreases transcription from the TK promoter” and the “sensitivity of proliferation” value (MOLT4 cells) was “more sensitive to auranofin than JURKAT”. The “sensitivity of proliferation” value (CUTLL1 cells) was “significantly more sensitive to auranofin than JURKAT”, the “RBPJ occupancy at the endogenous HES1 promoter” value [4] was “decreased RBPJ occupancy at these sites significantly” and the “RBPJ occupancy at the endogenous HEY1 promoter” value [4] was “decreased RBPJ occupancy at these sites significantly”. The “expression of HES1” value [5] was “significantly decreased”, the “expression of HEY1” value [5] was “significantly decreased” and the “expression of Notch-independent TCERG1” value [5] was “remained unchanged”. For the same molecule, the “proliferation (cellular ATP)” value (TALL-1 cells) was “decreased the proliferation” and the “proliferation (cellular ATP)” value (HPB-ALL cells) was “decreased the proliferation”.
